This note sets out measurements from ChEMBL document CHEMBL2203081 (Bioorg Med Chem Lett, 2012).

The target in assay [1] is Myotonin-protein kinase (Homo sapiens) (UniProt Q09013). Put plainly: Inhibition of DMPK assessed as residual activity at 10 uM relative to control. The essentials: (§1)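 Competition kinase-binding assay (KINOMEscan) across a non-redundant panel of 329 kinases beyond the radiometric panel; residual binding expressed relative to control.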
The subject of assay [2] is Mus musculus. The assay is described as follows: Inhibition of LRRK2 in mouse assessed as inhibition of Ser935 autophosphorylation in brain at 100 mg/kg, ip by immunoblot method. The arrangement: dose 100 mg/kg. It counts as functional, organism-based. Background: In western blotting, separated proteins are transferred to a membrane and probed.
Assay [3] addresses Leucine-rich repeat serine/threonine-protein kinase 2 (Homo sapiens) (UniProt Q5S007). The note with it: HEK293, 0.3 to 1 uM.
Assay [4] concerns the target T1, Ephrin type-B receptor 3 (Homo sapiens) (UniProt P54753).
T1 sequence (whole entry): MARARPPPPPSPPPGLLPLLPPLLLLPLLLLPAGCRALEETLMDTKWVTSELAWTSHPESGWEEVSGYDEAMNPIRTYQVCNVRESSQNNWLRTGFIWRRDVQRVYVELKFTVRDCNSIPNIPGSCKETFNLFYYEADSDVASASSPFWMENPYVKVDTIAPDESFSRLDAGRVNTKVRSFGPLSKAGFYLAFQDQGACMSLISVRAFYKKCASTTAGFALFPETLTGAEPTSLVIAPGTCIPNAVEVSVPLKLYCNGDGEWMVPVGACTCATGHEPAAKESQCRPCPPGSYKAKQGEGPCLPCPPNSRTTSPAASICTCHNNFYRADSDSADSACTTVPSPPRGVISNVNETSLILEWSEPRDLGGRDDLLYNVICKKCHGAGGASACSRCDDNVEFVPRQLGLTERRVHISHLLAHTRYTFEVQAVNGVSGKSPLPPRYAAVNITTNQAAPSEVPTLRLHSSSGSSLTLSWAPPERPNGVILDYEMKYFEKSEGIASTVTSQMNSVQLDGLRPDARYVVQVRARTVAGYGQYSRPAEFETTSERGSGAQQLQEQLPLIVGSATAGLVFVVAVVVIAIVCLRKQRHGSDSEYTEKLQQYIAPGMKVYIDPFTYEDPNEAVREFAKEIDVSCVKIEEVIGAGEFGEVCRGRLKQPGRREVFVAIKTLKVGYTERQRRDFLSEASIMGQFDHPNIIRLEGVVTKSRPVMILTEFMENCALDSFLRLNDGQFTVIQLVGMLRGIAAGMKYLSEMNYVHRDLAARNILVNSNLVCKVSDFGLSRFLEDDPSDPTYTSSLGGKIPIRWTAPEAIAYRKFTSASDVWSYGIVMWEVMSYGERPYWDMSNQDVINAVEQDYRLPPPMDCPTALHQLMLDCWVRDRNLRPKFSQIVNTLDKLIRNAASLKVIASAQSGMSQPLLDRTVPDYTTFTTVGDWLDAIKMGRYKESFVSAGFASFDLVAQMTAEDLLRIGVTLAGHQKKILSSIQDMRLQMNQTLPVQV
Put plainly: Inhibition of EPHB3 assessed as residual activity at 10 uM relative to control. The essentials:
as §1

Assay [5] deals with Rho-associated protein kinase 1 (Homo sapiens) (UniProt Q13464). Put plainly: Inhibition of ROCK1 assessed as residual activity at 10 uM relative to control.
Assay [6] deals with Serine/threonine-protein kinase DCLK2 (Homo sapiens) (UniProt Q8N568). Put plainly: Inhibition of DCAMKL2 assessed as residual activity at 10 uM relative to control. The essentials: as §1
For assay [7], the target named is Microtubule-associated serine/threonine-protein kinase 1 (Homo sapiens) (UniProt Q9Y2H9). The assay is described as follows: Inhibition of MAST1 assessed as residual activity at 10 uM relative to control.
In assay [8] the target is Dual specificity protein kinase CLK1 (Homo sapiens) (UniProt P49759). The assay is described as follows: Inhibition of CLK1 assessed as residual activity at 10 uM relative to control.
For assay [9], the target named is T2, Serine/threonine-protein kinase D1 (Homo sapiens) (UniProt Q15139).
T2 sequence (whole entry): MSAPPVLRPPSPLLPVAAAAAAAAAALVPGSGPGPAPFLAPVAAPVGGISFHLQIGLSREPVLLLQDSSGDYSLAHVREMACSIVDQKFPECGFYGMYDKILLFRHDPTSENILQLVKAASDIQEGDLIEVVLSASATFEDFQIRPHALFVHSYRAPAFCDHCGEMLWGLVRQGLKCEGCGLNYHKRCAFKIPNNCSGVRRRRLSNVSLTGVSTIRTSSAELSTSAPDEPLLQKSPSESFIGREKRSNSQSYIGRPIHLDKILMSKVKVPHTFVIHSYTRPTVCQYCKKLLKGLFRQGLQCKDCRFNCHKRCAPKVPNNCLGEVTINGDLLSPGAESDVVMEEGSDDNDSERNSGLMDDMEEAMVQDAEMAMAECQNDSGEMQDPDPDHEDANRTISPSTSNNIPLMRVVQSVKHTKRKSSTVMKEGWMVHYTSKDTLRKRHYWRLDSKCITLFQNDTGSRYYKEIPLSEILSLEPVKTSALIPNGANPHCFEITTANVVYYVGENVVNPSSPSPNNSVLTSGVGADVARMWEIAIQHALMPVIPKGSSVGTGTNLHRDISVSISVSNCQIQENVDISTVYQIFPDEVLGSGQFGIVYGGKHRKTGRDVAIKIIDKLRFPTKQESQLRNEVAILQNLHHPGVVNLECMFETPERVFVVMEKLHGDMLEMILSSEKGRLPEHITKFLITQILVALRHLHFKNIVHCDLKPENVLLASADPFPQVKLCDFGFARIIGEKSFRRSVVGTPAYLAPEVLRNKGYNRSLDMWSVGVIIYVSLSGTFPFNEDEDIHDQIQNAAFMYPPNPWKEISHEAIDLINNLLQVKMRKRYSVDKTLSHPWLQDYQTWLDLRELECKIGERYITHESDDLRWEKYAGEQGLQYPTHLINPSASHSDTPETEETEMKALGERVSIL
Put plainly: Inhibition of PRKD1 assessed as residual activity at 10 uM relative to control.

Assay [10] deals with Insulin-like growth factor 1 receptor (Homo sapiens) (UniProt P08069). The assay is described as follows: Inhibition of IGF-1R assessed as residual activity at 1 uM. The gist of the method:
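Radioactivity-based enzymatic activity assay of the named kinase, run as part of a 131-kinase specificity panel at the National Centre for Protein Kinase Profiling (Dundee). Residual activity was read at the stated single inhibitor concentration.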

Assay [11] has as its target Leucine-rich repeat serine/threonine-protein kinase 2 (Homo sapiens) (UniProt Q5S007). The note with it: 0.01 to 1 uM.
The target of assay [12] is Death-associated protein kinase 1 (Homo sapiens) (UniProt P53355). Put plainly: Inhibition of DAPK1 assessed as residual activity at 10 uM relative to control. The gist of the method: as §1
In assay [13] the target is Serine/threonine-protein kinase SIK1 (Homo sapiens) (UniProt P57059). The assay is described as follows: Inhibition of SIK assessed as residual activity at 10 uM relative to control.
In assay [14] the target is Inhibitor of nuclear factor kappa-B kinase subunit epsilon (Homo sapiens) (UniProt Q14164). Put plainly: Inhibition of IKKe assessed as residual activity at 1 uM.
In assay [15] the target is Serine/threonine-protein kinase WNK1 (Homo sapiens) (UniProt Q9H4A3). Put plainly: Inhibition of WNK1 assessed as residual activity at 10 uM.

Activity calls are given as the source filed them. The rule behind the calls is not given here.

Sequence of Leucine-rich repeat serine/threonine-protein kinase 2 (Homo sapiens) (Q5S007 whole entry): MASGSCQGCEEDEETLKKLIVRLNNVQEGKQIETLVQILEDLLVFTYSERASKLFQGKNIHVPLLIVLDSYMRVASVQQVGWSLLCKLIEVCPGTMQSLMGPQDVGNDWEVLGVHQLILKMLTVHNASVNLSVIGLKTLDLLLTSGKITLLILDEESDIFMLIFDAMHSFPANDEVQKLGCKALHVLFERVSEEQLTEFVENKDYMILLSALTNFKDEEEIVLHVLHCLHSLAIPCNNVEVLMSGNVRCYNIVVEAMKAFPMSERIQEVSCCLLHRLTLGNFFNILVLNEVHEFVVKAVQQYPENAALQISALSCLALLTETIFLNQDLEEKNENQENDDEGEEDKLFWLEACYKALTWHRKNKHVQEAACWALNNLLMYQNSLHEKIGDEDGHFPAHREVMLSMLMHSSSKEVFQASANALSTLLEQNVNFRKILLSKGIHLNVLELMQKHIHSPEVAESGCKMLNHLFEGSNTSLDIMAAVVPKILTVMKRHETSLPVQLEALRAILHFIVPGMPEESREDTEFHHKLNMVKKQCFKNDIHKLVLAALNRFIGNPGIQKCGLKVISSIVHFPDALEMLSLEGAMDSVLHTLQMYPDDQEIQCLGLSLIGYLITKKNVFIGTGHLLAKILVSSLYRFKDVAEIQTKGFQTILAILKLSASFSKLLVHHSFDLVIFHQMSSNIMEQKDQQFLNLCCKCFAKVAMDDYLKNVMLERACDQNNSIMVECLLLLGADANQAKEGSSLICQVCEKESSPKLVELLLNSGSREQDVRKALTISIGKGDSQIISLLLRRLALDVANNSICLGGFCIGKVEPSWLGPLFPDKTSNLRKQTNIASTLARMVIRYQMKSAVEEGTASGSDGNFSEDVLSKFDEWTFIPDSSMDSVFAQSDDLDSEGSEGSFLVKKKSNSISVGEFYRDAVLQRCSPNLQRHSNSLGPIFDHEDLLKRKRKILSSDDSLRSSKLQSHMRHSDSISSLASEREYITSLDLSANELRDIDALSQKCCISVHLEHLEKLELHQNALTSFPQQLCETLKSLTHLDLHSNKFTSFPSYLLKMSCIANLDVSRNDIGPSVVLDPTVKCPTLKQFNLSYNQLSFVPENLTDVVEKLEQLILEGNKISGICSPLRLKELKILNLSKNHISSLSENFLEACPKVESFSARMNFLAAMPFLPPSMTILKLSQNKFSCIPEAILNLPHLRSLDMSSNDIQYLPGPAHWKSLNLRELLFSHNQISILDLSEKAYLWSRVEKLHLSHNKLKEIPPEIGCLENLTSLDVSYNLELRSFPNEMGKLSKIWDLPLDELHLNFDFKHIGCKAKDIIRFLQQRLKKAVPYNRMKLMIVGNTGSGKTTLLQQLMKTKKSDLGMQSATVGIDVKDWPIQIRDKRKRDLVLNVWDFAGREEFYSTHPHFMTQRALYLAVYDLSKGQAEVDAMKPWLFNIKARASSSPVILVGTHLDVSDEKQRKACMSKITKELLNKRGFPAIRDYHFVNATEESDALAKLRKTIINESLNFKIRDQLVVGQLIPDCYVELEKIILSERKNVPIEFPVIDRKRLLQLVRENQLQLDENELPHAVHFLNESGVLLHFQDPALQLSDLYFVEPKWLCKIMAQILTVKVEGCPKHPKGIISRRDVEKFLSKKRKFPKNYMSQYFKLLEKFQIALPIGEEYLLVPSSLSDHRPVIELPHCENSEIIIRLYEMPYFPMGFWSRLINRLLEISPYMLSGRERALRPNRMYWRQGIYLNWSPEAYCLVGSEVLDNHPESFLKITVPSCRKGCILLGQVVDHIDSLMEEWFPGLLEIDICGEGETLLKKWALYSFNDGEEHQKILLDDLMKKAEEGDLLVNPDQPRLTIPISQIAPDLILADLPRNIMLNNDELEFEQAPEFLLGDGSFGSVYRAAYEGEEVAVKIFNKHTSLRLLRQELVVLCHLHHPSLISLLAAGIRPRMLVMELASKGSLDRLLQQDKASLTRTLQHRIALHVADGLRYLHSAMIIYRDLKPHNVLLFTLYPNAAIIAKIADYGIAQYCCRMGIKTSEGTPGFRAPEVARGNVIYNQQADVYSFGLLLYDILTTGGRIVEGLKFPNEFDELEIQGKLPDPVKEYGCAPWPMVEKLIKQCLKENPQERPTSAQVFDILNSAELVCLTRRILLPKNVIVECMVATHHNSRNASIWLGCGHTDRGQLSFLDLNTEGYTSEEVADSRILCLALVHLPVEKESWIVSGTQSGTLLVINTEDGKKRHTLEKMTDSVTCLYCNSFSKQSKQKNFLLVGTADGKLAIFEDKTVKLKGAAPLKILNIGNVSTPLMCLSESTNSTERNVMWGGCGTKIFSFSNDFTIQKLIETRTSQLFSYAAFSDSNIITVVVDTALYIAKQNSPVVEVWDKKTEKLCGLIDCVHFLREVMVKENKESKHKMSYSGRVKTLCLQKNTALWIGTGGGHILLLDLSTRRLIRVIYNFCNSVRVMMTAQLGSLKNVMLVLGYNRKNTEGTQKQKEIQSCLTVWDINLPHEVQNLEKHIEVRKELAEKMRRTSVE
Sequence of Microtubule-associated serine/threonine-protein kinase 1 (Homo sapiens) (Q9Y2H9 whole entry, looked up): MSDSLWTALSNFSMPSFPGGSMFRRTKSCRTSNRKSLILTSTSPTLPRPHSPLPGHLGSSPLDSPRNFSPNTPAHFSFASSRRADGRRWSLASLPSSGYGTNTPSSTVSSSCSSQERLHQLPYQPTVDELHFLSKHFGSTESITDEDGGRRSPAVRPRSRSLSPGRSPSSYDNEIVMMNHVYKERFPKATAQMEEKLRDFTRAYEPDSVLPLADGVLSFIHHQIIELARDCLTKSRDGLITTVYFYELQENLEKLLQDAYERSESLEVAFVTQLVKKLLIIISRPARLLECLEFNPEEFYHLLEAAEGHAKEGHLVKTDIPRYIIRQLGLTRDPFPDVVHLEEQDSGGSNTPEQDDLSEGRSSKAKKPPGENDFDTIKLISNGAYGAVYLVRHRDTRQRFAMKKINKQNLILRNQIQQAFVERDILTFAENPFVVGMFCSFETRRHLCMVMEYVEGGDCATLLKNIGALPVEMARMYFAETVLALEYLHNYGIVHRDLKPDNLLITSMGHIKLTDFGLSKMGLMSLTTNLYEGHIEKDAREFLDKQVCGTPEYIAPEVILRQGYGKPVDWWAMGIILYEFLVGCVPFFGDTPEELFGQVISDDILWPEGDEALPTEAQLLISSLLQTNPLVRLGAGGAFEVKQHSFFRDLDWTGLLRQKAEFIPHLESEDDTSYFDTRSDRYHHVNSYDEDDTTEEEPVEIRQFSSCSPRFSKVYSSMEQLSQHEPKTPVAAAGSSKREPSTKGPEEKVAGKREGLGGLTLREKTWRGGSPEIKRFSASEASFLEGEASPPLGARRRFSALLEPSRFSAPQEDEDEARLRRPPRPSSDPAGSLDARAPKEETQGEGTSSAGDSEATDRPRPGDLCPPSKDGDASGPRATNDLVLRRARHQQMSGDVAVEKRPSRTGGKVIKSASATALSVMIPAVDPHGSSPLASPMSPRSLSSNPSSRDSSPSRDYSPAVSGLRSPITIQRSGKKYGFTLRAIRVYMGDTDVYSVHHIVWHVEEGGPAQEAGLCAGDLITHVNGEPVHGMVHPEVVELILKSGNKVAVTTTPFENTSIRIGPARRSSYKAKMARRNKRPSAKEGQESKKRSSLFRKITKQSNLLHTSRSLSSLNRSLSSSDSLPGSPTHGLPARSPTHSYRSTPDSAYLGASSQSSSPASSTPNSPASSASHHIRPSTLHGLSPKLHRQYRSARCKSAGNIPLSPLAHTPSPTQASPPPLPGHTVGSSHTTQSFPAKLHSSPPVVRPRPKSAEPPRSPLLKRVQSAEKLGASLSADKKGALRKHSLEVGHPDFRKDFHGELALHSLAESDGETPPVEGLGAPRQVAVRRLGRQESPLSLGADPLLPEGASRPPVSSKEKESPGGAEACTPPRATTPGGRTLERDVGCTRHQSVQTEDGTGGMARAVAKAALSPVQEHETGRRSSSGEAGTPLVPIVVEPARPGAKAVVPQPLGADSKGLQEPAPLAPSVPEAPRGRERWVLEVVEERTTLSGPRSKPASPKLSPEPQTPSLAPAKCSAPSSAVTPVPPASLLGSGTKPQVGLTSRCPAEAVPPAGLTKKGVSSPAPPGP
Sequence of Serine/threonine-protein kinase SIK1 (Homo sapiens) (P57059 whole entry): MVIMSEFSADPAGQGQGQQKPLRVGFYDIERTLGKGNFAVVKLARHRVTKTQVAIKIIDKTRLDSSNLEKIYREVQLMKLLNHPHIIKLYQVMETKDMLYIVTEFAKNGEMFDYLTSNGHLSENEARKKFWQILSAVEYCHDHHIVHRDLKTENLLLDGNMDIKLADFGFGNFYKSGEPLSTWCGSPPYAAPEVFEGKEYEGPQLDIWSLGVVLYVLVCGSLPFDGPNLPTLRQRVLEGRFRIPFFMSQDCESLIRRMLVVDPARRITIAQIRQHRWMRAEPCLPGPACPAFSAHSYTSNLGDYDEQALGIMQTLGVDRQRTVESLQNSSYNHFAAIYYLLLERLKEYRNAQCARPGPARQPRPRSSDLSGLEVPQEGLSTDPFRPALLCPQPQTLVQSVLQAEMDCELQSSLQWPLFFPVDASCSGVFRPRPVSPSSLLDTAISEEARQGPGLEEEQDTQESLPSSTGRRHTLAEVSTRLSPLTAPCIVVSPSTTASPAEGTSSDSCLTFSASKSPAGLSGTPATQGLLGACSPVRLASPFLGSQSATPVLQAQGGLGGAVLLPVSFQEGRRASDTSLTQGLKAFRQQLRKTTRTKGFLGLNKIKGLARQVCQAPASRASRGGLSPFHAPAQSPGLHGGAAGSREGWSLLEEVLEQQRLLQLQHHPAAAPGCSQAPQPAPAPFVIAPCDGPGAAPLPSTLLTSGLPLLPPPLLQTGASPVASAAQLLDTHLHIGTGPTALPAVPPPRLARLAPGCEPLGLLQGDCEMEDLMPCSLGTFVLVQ

As for `O=C(Nc1cccnc1)c1cc(-c2ccnc(F)c2)ccc1OCc1ccccc1`, the Activity in assay [1] came out at 58%; in assay [4] it was 67%; in assay [5], 38%; in assay [6] it was 48%; in assay [7], 35%; in assay [8], 66%. The Activity came out at 41% in [9]; 123% in assay [10]; 40% in assay [12]; 46% in [13]; 106% in assay [14]; 106% in assay [15]. Moreover, the inhibition result in assay [2] is “inactive”. In addition, the inhibition result in [3] and in assay [11] was “Active” each time.
